Experimental data taken from PubChem BioAssay AID504383 (The Scripps Research Institute Molecular Screening Center, 2011).
Where “and” joins values, the source holds several entries; their conditions need not be identical. Equal values may be shown once. Hit rate of the full screen: of about 2,500 compounds, about 1,200 (48%) were called active.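 The calls were made as follows: active = mean activation above the low control average plus 3 SD, as set in the primary screen (cut at about 12% in these data); inactive = the rest.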 So high a share suggests a set chosen from earlier hits. This is one part of the list. More than one record can exist for a structure, and the calls need not agree.

Biological target: Troponin I, cardiac muscle (Homo sapiens) + Troponin T, cardiac muscle (Homo sapiens) + Troponin C, slow skeletal and cardiac muscles (Homo sapiens) (UniProt P19429+P45379+P63316)
Test: calcium sensitizers of cardiac thin filaments – biochemical, IANBD-TnC fluorescence, triplicate, confirmation (AID 504383);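 also: 0% = DMSO at 0.472 mM calcium and 100% = DMSO at 2.9 mM calcium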
Conditions: IANBD-labeled cardiac RTF, Ca2+ sensitivity fluorescence; at 7.2 µM; stronger effect = higher value; scaled from EC20 to saturating calcium; tested at EC20 calcium, 0.472 mM
Outline: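 Test system: labelled regulated thin filament protein complex. Dosing: single nominal compound dose of 7.2 µM. Benchmarks: EC20 and EC100 calcium wells. Read-out basis: fluorescence gain scaled between EC20 and EC100 calcium controls. Probe or stimulus: submaximal calcium at 0.472 mM (EC20). Technique: fluorescence. Times: 15 min compound exposure, 25 °C.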

SMILES	activation
Cc1cc[n+](-c2[nH]c(=O)sc2/C=N/N=C(\[O-])c2ccccc2)cc1C	22.1% (active)
O=C(Cc1ccccc1)Nn1c(O)c(/C=C2\C=Nc3ccccc32)sc1=S	87.3% (active)
COc1cc(/C=C/c2sc3ccccc3[n+]2CCCS(=O)(=O)[O-])ccc1O	7.82% (inactive)
COc1ccc(NC(=O)NS(=O)(=O)c2ccc(C)cc2)cn1	7.89% (inactive)
Nc1nc2ccccc2n1CCOc1ccc(Br)cc1	12.1% (active)
Cc1cc(C)c2c(SC(C)C)nc(N)nc2n1	18.3% (active)
Cc1nc2c(C#N)cnn2c2c1CCN(Cc1ccccc1)N2C	389% (active)
CNc1c2cccc(C)c2nc2c(C(=O)NCCN(C)C)cccc12	0.42% (inactive)
CCN(CC)S(=O)(=O)c1ccc2c(c1)nc(CCC(=O)Nc1ccc3c(c1)OCO3)n2C	8.98% (inactive)
COc1ccc2[nH]c(C)c(CCN(Cc3cccs3)C(=S)Nc3ccc(F)cc3)c2c1	12.4% (active)
COc1ccccc1Nc1ncc(C(=O)N2CCC(C(N)=O)CC2)c2ccccc12	10.5% (inactive)
NC(=O)c1cc2ccc(O)cc2oc1=NCc1ccccc1	6.57% (inactive)
O=C(NCc1ccco1)/C(=C\c1ccco1)NC(=O)c1ccc(Br)o1	72.9% (active)
COc1c(Cl)ccc(Cl)c1C(=O)NCc1ccco1	8.15% (inactive)
Cc1cccn2c(=O)c3cc(C#N)c(=NC(=O)c4cccs4)n(CCCOC(C)C)c3nc12	4.3% (inactive)
C[n+]1c2cc(N)ccc2cc2ccc(N)cc21	6.45% (inactive) and 14.5% (active)
COc1ccc(OC)c(NC(=O)CNC(=O)Cn2c(C)cc3ccccc3c2=O)c1	3680% (active)
CCOC(=O)NC1(C(F)(F)F)C(=O)NC(C)=C1C(=O)OC (stereo unspecified)	19.8% (active)
Cc1cc(C)c(/C=C2\C(=O)Nc3ccccc32)[nH]1	14.2% (active)
CN1C=CC2=C(C#N)C(N)C(C#N)(C#N)[C@H](c3ccccc3)[C@H]2C1 (stereo partly specified)	6.1% (inactive)
COc1ccccc1NCC(=O)NC(=O)NC1CCCCC1	13.1% (active)
CC(Sc1nc2ncc(Cl)cc2[nH]1)C(=O)Nc1ccc(C(N)=O)cc1 (stereo unspecified)	1.26% (inactive)
Cc1cc(C)c2c(=O)n(-c3ccccc3)[nH]c2n1	10.3% (inactive)

SMILES	activation
CCCCC1OC23CCCCC2C(C#N)(C(=N)O3)C1(C#N)C#N (stereo unspecified)	10.2% (inactive)
COc1ccc(Sc2ccc(-c3nc4cnccn4c3NC3CCCCC3)cc2OC)cc1	3.89% (inactive)
CC1C2(C)OC(=N)C(C#N)(C(C)O2)C1(C#N)C#N (stereo unspecified)	13.7% (active)
CCOC(=O)c1c(NCC(C)C)c2ccccc2[nH]c1=O	183% (active)
CCN1CCc2c(sc(NC(=O)Nc3ccc(Cl)c(Cl)c3)c2C(N)=O)C1	-0.7% (inactive)
CCN1CCc2c(sc(NC(=O)c3ccc(S(=O)(=O)N(C)c4ccccc4)cc3)c2C(=O)NC)C1	10.6% (inactive)
COc1cc(OC)c(C2N(c3ccc(Cl)c(Cl)c3)C(=O)C3CCCN32)cc1OC (stereo unspecified)	-2.98% (inactive)
COc1ccc(CN=C2NC(=O)CC(C(=O)Nc3ccc(F)cc3)S2)cc1 (stereo unspecified)	10.2% (inactive)
COc1ccccc1NS(=O)(=O)c1cc(NC(=O)CCNC(C)=O)ccc1N1CCCCC1	4.68% (inactive)
C=CCn1c(C)c(C(C)=O)c(N2CCN(c3ccccc3)CC2)nc1=S	74.9% (active)
Cc1cc(C)c(NC(=S)N(C)C)c(C)c1	42.1% (active)
CC1CN/C(=C\C(=O)c2ccc(Br)cc2)C(=O)N1 (stereo unspecified)	2.08% (inactive)
CN1CCc2c(sc(/N=C/c3cccs3)c2C(N)=O)C1	2.64% (inactive)
CCN(C(=O)c1cnc(NC(C)C)cc1C(F)(F)F)c1ccc(Cl)cc1	4.41% (inactive)
O=C(NCc1ccco1)c1cccc2c1C(=O)c1ccc(N3CCC(Cc4ccccc4)CC3)cc1S2(=O)=O	63.9% (active)
COC(=O)C1=C(O)/C(=C\c2ccc(CNS(=O)(=O)c3ccc(Cl)cc3)o2)N=C1C	9.05% (inactive)
CCCCn1c(N)c(N(CC(C)C)C(=O)Cc2ccc(S(=O)(=O)N3CCOCC3)s2)c(=O)[nH]c1=O	8.87% (inactive)
CN(C)c1ccc(/C=C(\C#N)C(=O)c2ccccc2)cc1	9.54% (inactive)
O=C1c2ccsc2SCCN1Cc1ccc(F)cc1	27.7% (active)
CC(=O)C1=C(C)N(CC2CC2)C(=O)N[C@H]1c1ccc(Br)cc1	102% (active)
CCN(CC)c1ccc(/C=C(/C#N)C(=O)NC(C)C)o1	9.75% (inactive)
N=C1c2ccccc2CN1c1ccc(S(=O)(=O)N2CCCCC2)cc1	49.2% (active)
CC(=O)/C(C=Nc1noc(C)c1Br)=C(\C)O	50.2% (active)

SMILES	activation
O=C(C1=C(O)C(=O)N(CCN2CCOCC2)C1c1ccc([N+](=O)[O-])cc1)c1cccs1 (stereo unspecified)	188% (active)
COC(=O)CCN(C(=O)c1ccc([N+](=O)[O-])cc1)c1ccccn1	19.7% (active)
CN(C(=O)C1CCC1C(=O)O)c1nc(-c2ccc(Cl)s2)cs1 (stereo unspecified)	176% (active)
COc1cc(OC)c(C(=O)OC(C)C(=O)Nc2cccc(C(F)(F)F)c2)cc1OC (stereo unspecified)	32.5% (active)
CCCCCn1nc(-c2ccccc2)c2nc3ccccc3nc21	54.7% (active)
Cc1cc(=O)n2nc(N3CCCC3C(=O)Nc3ccc(C(C)C)cc3)sc2n1 (stereo unspecified)	426% (active)
CCOC(=O)/C(=C/C1=CC(=C/N(C)C)/C(=O)O1)C(C)=O	87.4% (active)
O=C(Oc1cc2oc(=O)c3c(c2cc1Cl)CCCC3)c1cccs1	1.37% (inactive)
Cc1onc(-c2ccccc2Cl)c1C(=O)N(Cc1ccc(N(C)C)cc1)C(C)C	12% (active)
Cc1ccc(OCc2ccc(C(=O)O)o2)cc1C	4.06% (inactive)
COC(=O)Cn1c(C)c(/C=C/c2cc[n+](C)cc2)c2ccccc21	12.8% (active)
CC1(C)c2ccccc2N2CC(=O)N(CC(N)=O)C21C (stereo unspecified)	70.2% (active)
C[C@H](CO)N1C[C@H](C)[C@@H](CN(C)S(=O)(=O)c2cccs2)Oc2c(NC(=O)Nc3ccc4c(c3)OCO4)cccc2C1=O	9.29% (inactive)
Cc1cc(/C=C2/C(=O)N(C)C(=S)N2C)ccc1N1CCCC1	106% (active)
Cc1cc(C)cc(C(=O)NC(CC(N)=O)c2ccc(N3CCCCCC3)c([N+](=O)[O-])c2)c1 (stereo unspecified)	3.03% (inactive)
O=C(O)c1cccc2c1-c1c(cccc1[N+](=O)[O-])C2	1890% (active)
C=C1CCN([C@@H](Cc2ccccc2)C(=O)O)S(=O)(=O)c2ccccc21	15.6% (active)
O=c1[nH]c2ccc(N=Cc3c(O)ccc4cc(Br)ccc34)cc2[nH]1	0.37% (inactive)
CC1CCN(c2ccc3c(c2)S(=O)(=O)c2cccc(C(=O)NC4CCCCC4)c2C3=O)CC1	1.22% (inactive)
Cc1ccc(NC(=O)c2cc(S(=O)(=O)N3CCCCC3)ccc2N2CCOCC2)cc1S(=O)(=O)N(C)C	7.6% (inactive)
CCOC(=O)c1c(-c2ccccc2)csc1NC(=O)/C(C#N)=C\c1ccc(O)c(OC)c1	11.3% (inactive)
Cc1ccnc(N2C(=O)c3cccc4c([N+](=O)[O-])ccc(c34)C2=O)c1	16.1% (active)
CCN(C(=O)CN1CCCc2cc(C)ccc21)c1c(N)n(Cc2ccccc2)c(=O)[nH]c1=O	6.97% (inactive)

SMILES	activation
Cc1cc(Cn2nc(C(=O)NCC3CC3)cc2-c2ccccc2)on1	6.6% (inactive)
C[C@H](CO)N1C[C@H](C)[C@@H](CN(C)Cc2ccncc2)Oc2c(NC(=O)c3ccncc3)cccc2C1=O	16.5% (active)
CC(=O)c1cccc(Nc2cc(C)nc3ccc(C)cc23)c1	25.6% (active)
Cc1cc(-n2c(=O)c(C#N)cc3c(=O)n4ccccc4nc32)no1	14.7% (active)
COc1ccc(Br)cc1S(=O)(=O)Nc1ncccc1C	68.3% (active)
c1ccc(-c2nc(-c3ccco3)n3ccccc23)cc1	1.15% (inactive)
CCCN1CC=C2C(C#N)=C(N)C(C#N)(C#N)C(c3cccc(OC)c3OC)C2C1 (stereo unspecified)	0.08% (inactive)
O=C(c1ccccc1)N1CCN(C(=O)c2ccccc2)CC1	4.62% (inactive)
CSC(=NCc1ccco1)NC#N	5.56% (inactive)
COC(=O)c1sccc1NC(=O)CSCC(=O)O	0.67% (inactive)
CC(=O)Nc1ccc2nc3c(=O)n(C)c(=O)n(C)c3nc2c1	18.8% (active)
O=C(O)CCC(=O)Nc1cc(C(F)(F)F)cc(C(F)(F)F)c1	30.5% (active)
CC(=O)C1=C(C)N(Cc2ccccc2)C(=O)N[C@@H]1c1cccc(C(F)(F)F)c1	8.59% (inactive)
Cc1ccc(-c2csc(NC(=O)CSc3nc4ccccc4o3)n2)cc1	2.75% (inactive)
O=C(O)c1cccc([N+](=O)[O-])c1C(=O)Nc1cccc2ccccc12	14.4% (active)
O=C(C1=NN(c2ccccc2)C2C(=O)N(c3ccccc3)C(=O)C12)c1ccccc1 (stereo unspecified)	3.95% (inactive)
Nc1nnnn1/N=C/c1cc(Cl)cc(Cl)c1O	11% (inactive)
Cc1nnc(NC(=O)c2sc3nc(-c4cccs4)cc(C(F)(F)F)c3c2N)s1	9.99% (inactive)
CC(C)/C=C1\CC/C(=C\c2ccc(N(C)C)cc2)C1=O	5.2% (inactive)
O=C(Nc1ccc(Cl)cn1)C1CCN(S(=O)(=O)c2cccs2)CC1	242% (active)
NS(=O)(=O)c1cccc(NC(=O)CCc2ccc(S(=O)(=O)N3CCOCC3)cc2)c1	84.4% (active)
CC(=O)NCC(O)c1ccc([N+](=O)[O-])cc1 (stereo unspecified)	7.74% (inactive)
